OX1R antag-1: antagonists of human orexin 1 receptor (OX1R). inhibition, % at 6.6 µM. OX1R-expressing cells, FRET antagonist read-out. 1.8% of 330,000 active. AID 485270, 2010; in the data active = inhibition mostly above about 38%, no sharp cut-off; inactive = mostly below about 40%;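 also: 0% = agonist challenge alone and 100% = reference antagonist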
Target sequence (O43613 whole entry, looked up): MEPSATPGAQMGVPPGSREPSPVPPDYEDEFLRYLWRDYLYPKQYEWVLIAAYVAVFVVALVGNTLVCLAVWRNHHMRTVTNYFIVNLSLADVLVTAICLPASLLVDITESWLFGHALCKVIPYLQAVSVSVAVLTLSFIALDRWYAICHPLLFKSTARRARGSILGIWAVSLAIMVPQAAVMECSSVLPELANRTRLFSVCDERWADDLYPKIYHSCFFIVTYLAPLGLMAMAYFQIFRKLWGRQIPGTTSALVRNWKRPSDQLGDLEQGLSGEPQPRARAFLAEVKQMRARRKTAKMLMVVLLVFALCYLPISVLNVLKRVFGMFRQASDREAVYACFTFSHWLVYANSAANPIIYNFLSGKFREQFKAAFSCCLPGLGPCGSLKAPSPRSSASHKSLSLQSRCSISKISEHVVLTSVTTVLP
TAAR1 ag: human TAAR1 agonists, primary screen, Fluo-8 calcium fluorescence, CHO RD-HGA16 cells; Trace amine-associated receptor 1 (Homo sapiens), Q96RJ0; vehicle wells 0%, saturating PEA agonist 100%; activation, % at 3 µM; 0.99% of 360,000 active; AID 624467, 2012;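 active = activation above the mean activation of all test compounds in the run plus 3 SD, cut at about 38% in these data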
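Benchmarks: low control DMSO, high control PEA (EC100); System: CHO RD-HGA16 cells carrying human TAAR1 plus Gα16; Detection: Fluo-8 fluorescence, 5 s baseline then 140 s kinetic read; Schedule: 17-24 h plating, Fluo-8 75 min 37 °C, 30 min RT; Read-out basis: % activation from peak over basal fluorescence ratio, DMSO-to-PEA scaled.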
CHO parental Ca: ATP-evoked calcium signal inhibitors, parental CHO, primary screen, counter-screen for OX1R antagonist project, cell-based, fluorescence, Fluo-8 calcium dye; parental CHO-K1, ATP-induced calcium, Fluo-8 fluorescence; inhibition, % at 5.6 µM; 0.63% of 330,000 active;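 active = inhibition above that plate's mean sample inhibition plus 3 SD, cut at about 26% in these data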;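 also: 0% = ATP-challenged DMSO wells and 100% = DMSO wells without ATP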
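Test system: parental CHO cells; detection: calcium-sensitive Fluo-8 fluorescence; evaluation: percent inhibition of calcium signal; also added: ATP as calcium-mobilizing challenge; repeats: one well per compound; control set: ATP-challenged DMSO wells low, unchallenged DMSO wells high; compound: single nominal dose of 5.6 µM per compound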
TAAR1 antagonist: human TAAR1 antagonists, primary screen, Fluo-8 calcium fluorescence, CHO RD-HGA16 cells | 1.5% of 360,000 active | inhibition, % at 3 µM | antagonist | AID 624466, 2012;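 active = inhibition above a per-plate cutoff, the mean inhibition of test compounds on that plate plus 3 SD, cut at about 49% in these data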;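 also: 0% = DMSO plus EC80 beta-PEA response and 100% = DMSO alone without agonist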
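Assay system: CHO-derived RD-HGA16 cells stably expressing human TAAR1 plus Gα16. Timing: 140 s kinetic read after compound, 140 s after agonist. Technique: kinetic Fluo-8 calcium fluorescence measurement. Measure: % inhibition of agonist calcium response.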
OX1R antag-2: OX1R (HCRTR1) antagonists, primary screen, fluorescence, CHO/OX1R cells, Fluo-8 calcium, orexin A; inhibition, % at 5 µM; Fluo-8 calcium fluorescence; 0.43% of 330,000 active;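 active = inhibition above its plate's threshold, mean inhibition of all tested compounds on the plate plus 3 SD, cut at about 37% in these data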;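 also: 0% = orexin A challenge wells and 100% = SB-334867-A antagonist wells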
GPR7 antagonist: GPR7 receptor antagonists, primary screen, cell-based, fluorescence, single concentration; Neuropeptides B/W receptor type 1 (Homo sapiens), P48145; 1.1% of 290,000 active; AID 1861, 2009; GPR7-expressing cells, fluorescence antagonist assay; inhibition, % at 4.4 µM; in the data active = inhibition above about 16%, passing the limit was not always enough;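 also: cells stimulated with the agonist NPW; 0% = agonist with vehicle and 100% = vehicle without agonist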
Numbers without * were called inactive; . = not tested or not shown. Sampled rows, rich in hits. Any-hit rate of the full collection: about 4.5%.

SMILES	OX1R antag-1	TAAR1 ag	CHO parental Ca	TAAR1 antagonist	OX1R antag-2	GPR7 antagonist
O=[N+]([O-])c1ccc(C23CC4CC(CC(O)(C4)C2)C3)cc1	16	.	1	.	1	-6
COC(=O)C(Cc1ccc(O)cc1)N1Cc2ccccc2C1=O (stereo not drawn)	5	0	-2	18	-8	-2
CC(C)C(=O)Nc1ccc2nn(-c3ccccc3)nc2c1	63*	4	3	-12	15	-3
CN1CCN(S(=O)(=O)c2ccc(Sc3nc4ccccc4[nH]3)c3nsnc23)CC1	163*	8	-11	10	-36	-3
Cc1ccc(OCCSc2nc3ccccc3n2CC(=O)O)cc1C	43*	0	-12	2	-4	-6
CC(C)C[C@H](NC(=O)N1CCOCC1)C(=O)N1CCC[C@H]1C(=O)NCc1ccccc1	.	4	.	-21	.	.
CCC(=O)OCCNc1cc(Sc2nc3ccccc3s2)c2nonc2c1[N+](=O)[O-]	52*	9	61*	14	60*	2
Oc1ccc(Cl)cc1CNCc1ccc(F)c(F)c1	0	43*	-10	5	1	.
COc1ccc(OC)c(-n2c(Cn3c(-c4ccccn4)nc4ccccc43)n[nH]c2=S)c1	59*	4	-13	-1	4	-5
Cc1cccc(CSC(Nc2ccc(F)cc2)=C(C#N)C#N)c1	29	7	25*	27	5	11
CCOC1=C2[C@H](c3ccccc3)N(S(=O)(=O)c3ccc(C)cc3)[C@H](C(C)C)[C@H]2n2c(=O)n(-c3ccccc3)c(=O)n2C1	.	1	.	-27	.	.
O=C(NCc1ccccc1)C(c1ccc(C(F)(F)F)cc1)N1CCN(CCN2CCOCC2)CC1 (stereo not drawn)	.	1	.	-24	.	.
COc1ccc(CCNC(=O)CCCn2c(=S)[nH]c3ccsc3c2=O)cc1OC	.	1	.	-10	.	.
CC(=O)c1cccc(-c2cnc3c(NC=O)cc(-c4ccc(F)cc4)cn23)c1	.	9	.	28	.	.
C=CCn1c(SCC(=O)NCC2CCCO2)nc2sc(CC)cc2c1=O (stereo not drawn)	5	2	-18	2	-12	.
COc1ccc(CNCc2cc3c(cc2[N+](=O)[O-])OCO3)cc1	44*	0	-18	-11	-14	8
CN1C(=O)CSc2ccc(NC(=O)NCc3ccccc3)cc21	5	2	-5	13	-8	-3
COCc1c(C(=O)OCc2nc3ccsc3c(=O)[nH]2)oc2ccccc12	28*	1	-20	1	11	.
S=C(NCc1ccc(Cl)cc1Cl)NC1CCCCC1	11	12	28*	30	8	-8
Cc1ccc(Cn2c(=N)c(C(=O)NCC3CCCO3)cc3c(=O)n4cccc(C)c4nc32)cc1 (stereo not drawn)	32	-2	-13	-14	-23	0
COc1ccc2c(=O)cc(CO)oc2c1	1	0	-4	18	2	.
O=C(CN1C(=O)c2ccc([N+](=O)[O-])cc2C1=O)Nc1ccccc1N1CCCC1	52*	2	-1	0	1	.
O=c1cc(C(F)(F)F)[nH]c2c(C(F)(F)F)cccc12	67*	.	8	.	0	-12
CCOCCCNC(=O)c1ccc(/C=C2\Oc3ccccc3N(C)C2=O)cc1	-1	4	-12	-16	-3	-2
COc1cc2c(cc1OC)C(c1ccccc1)N(C(=O)c1ccco1)CC2 (stereo not drawn)	33*	-1	-13	13	3	.
COc1cccc(OC)c1C(=O)Nc1cccc(NC(=O)c2cccs2)c1	17	5	-12	2	-15	-10
COc1ccccc1N(CC(=O)N(C)Cc1ccccc1)S(=O)(=O)c1cccs1	16	7	-32	-17	-8	.
Cc1cc(C)c(C#N)c(SCc2ccccc2)n1	21	0	-1	-27	-14	-13
Cc1cc(-c2ccc(C)c(S(=O)(=O)NCc3cccc(Br)c3)c2)on1	38*	0	3	26	9	14

Screening data from PubChem.
